ALR H2O2 inh: human ALR oxidase inhibition via reduced H2O2. P55789. purified ALR, DTT oxidation, H2O2 HRP-luminol luminescence. inhibition, % (test concentration not listed). 290,000 tested, 3.8% active;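 active means mean replicate inhibition above about 79%, with every replicate also reaching it, limit read from the data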
Target sequence (P55789 whole entry, looked up): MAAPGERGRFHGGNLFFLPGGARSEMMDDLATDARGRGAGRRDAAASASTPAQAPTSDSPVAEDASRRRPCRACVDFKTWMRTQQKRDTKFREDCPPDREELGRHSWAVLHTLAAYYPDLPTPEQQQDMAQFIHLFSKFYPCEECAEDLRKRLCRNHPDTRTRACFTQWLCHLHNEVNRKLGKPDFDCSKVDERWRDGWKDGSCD
CAL PDZ FP-1: blocks peptide binding to human CAL PDZ domain | Q9HD26 | purified CAL PDZ, TMR-peptide fluorescence polarization, 1 h | inhibition, % at 20 µM | 330,000 tested, 0.02% active | AID 504414;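 active means highest replicate inhibition of at least 40%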;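 further: plate controls were DMSO neutral control wells for no effect and unlabeled competitor peptide control wells for full effect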
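System: purified tagged CAL PDZ domain construct (CerCALP). Schedule: 1 h incubation at room temperature before polarization reading. Medium: 25 mM sodium phosphate pH 7.4, 150 mM NaCl, TCEP, IgG, Thesit. Read-out: percent inhibition from loss of millipolarization. Measured by: FP readout, S and P plane fluorescence. Probe or stimulus: fluorescent TMR peptide probe.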
CAL PDZ FP-2: blocks peptide binding to the human CAL PDZ domain. Q9HD26. purified CAL PDZ, TMR-peptide fluorescence polarization, 1 h. inhibition, % at 24.9 µM. 300,000 tested, 0.92% active;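 active means mean inhibition of at least 30% with at least half of replicates also reaching 30%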;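 further: 0% = DMSO neutral control and 100% = excess unlabeled competitor peptide PRC23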
Rtt109 Vps75: blocks Candida albicans Rtt109/Vps75 acetyltransferase activity | Q5AAJ8 | purified Rtt109/Vps75, ThioGlo CoA-SH fluorescence, 4 h | inhibition, % at 34.9 µM | 330,000 tested, 0.16% active;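 active means inhibition of at least 50% in every replicate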
Target sequence (Q5AAJ8 whole entry, looked up): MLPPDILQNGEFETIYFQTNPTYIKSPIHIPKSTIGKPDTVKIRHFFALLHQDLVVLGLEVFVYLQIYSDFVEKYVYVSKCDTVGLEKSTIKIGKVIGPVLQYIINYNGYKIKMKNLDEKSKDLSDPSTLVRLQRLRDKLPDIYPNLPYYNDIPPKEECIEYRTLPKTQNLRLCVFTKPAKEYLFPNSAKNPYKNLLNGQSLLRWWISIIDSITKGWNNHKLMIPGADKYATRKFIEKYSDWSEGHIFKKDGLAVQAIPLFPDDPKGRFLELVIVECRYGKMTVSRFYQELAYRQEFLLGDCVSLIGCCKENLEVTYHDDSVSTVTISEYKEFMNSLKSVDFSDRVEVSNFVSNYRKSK
DYRK1A inh: Dyrk1A (rat) kinase inhibition; inhibition, % at 12.5 µM; Q63470; 310,000 tested, 0.43% active; AID 504441; ADP-Glo luminescence, NFATc1 peptide; in the data active means inhibition above about 50%;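 further: plate controls were vehicle with enzyme for no effect and no enzyme for full effect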
* marks the source's active call; other numbers are inactive results; ? = inconclusive; . = no result shown; + = active, no number. Only some compounds are listed: those with a hit (about 4.3% of all), similar ones and a draw of the others.

SMILES	ALR H2O2 inh	CAL PDZ FP-1	CAL PDZ FP-2	Rtt109 Vps75	DYRK1A inh
Cc1ccsc1C(=O)Nc1ccccc1N1CCCC1	99*	-2	5	8	14
COC(=O)CSc1nnc(CNC(=O)c2ccc(OC)c(OC)c2)n1C	-2	-2	38*	-9	.
COc1cc2[nH]c3c(=O)n(N)c(=O)[nH]c3c2cc1OC	5	-1	0	-8	5
COc1cccc(NC(=O)COC(=O)C2CC2)c1	.	0	-5	24	.
O=C(CCCSc1nc2ccccc2[nH]1)NC1CCCCC1	1	-2	-2	56*	4
O=c1[nH]c2ccccc2nc1Cc1ccc([N+](=O)[O-])cc1	95*	-2	0	-2	-2
Cc1cc(C)c2oc(C(=O)N3CCN(Cc4ccccc4)CC3)cc(=O)c2c1	-4	-1	-4	-2	5
COc1ccc(C(=O)CSc2nc(C)cc(=O)[nH]2)cc1	?	1	-4	-17	4
O=C(NNC(=S)NC(=O)c1ccccc1)c1ccc([N+](=O)[O-])cc1	99*	0	0	-2	.
O=C(O)c1cccc2c1C(=O)c1ccc(-c3ccc(F)cc3OCc3ccccc3)cc1S2(=O)=O	98*	0	7	18	0
O=C(COC(=O)c1cccnc1SCC(=O)NCc1ccccc1)NCc1ccccc1	.	1	-3	-6	-3
O=C1CCN(S(=O)(=O)c2cccs2)c2ccc(C(F)(F)F)cc2N1	-2	0	5	.	1
O=S(=O)(c1ccc(NCc2ccccc2)cc1)N1CCOCC1	12	-2	-5	-2	3
Cc1[nH]c2ccccc2c1/C=N/NC(=O)Cc1cccs1	94*	0	-9	7	2
COc1ccc(CCNC(=O)CN2C(=O)NC3(CCCCC3C)C2=O)cc1 (centres undefined)	6	-1	-6	51*	-3
CCOc1ccc(/C=N/NC(=O)NC23CC4CC(CC(C4)C2)C3)cc1O	99*	-1	-4	-1	0
COc1ccc(C(=O)N2CCCC(CNC(=O)c3ccccc3Cl)C2)o1 (centres undefined)	-2	-2	-3	-11	-3
Cc1noc(C)c1COc1cccc(C(=O)OC(C)C(=O)Nc2c(C)n(C)n(-c3ccccc3)c2=O)c1 (centres undefined)	-10	-2	-1	-4	-5
O=C(O)CCc1ccc(-c2ccccc2)n1-c1ccc(C(=O)O)cc1	1	-1	-1	-11	8
CCOc1ccc(CCNC(=O)CN2C(=O)NC3(CCCCC3C)C2=O)cc1OCC (centres undefined)	.	-3	-1	-4	5
Cc1cc(C(=O)NNC(=O)Nc2cccc(C(F)(F)F)c2)no1	0	0	-3	0	0
CCNc1oc(-c2ccccc2F)nc1S(=O)(=O)c1ccccc1	-12	1	-3	1	-2
CCOC(=O)C1(C)Oc2ccccc2C(C(=O)OC)=C1C(=O)OC (centres undefined)	.	-1	+	-6	2
CC1CCCC(C)N1/N=C/c1ccc(O)c(O)c1 (centres undefined)	99*	-1	-3	2	-1
COc1ccc(NC2CC(=O)N(c3cccc(C)c3)C2=O)cc1 (centres undefined)	-6	.	-4	16	-7
SMILES	ALR H2O2 inh	CAL PDZ FP-1	CAL PDZ FP-2	Rtt109 Vps75	DYRK1A inh
N#Cc1ccccc1S(=O)(=O)Nc1ccc2c(c1)OCCO2	-4	-1	6	-9	4
Cc1c(C(=O)NC(C(C)C)C(C)C)cccc1[N+](=O)[O-]	.	-1	8	2	2
Cc1ccc2occ(C3N[C@H](C(=O)O)CS3)c(=O)c2c1 (some centres undefined)	99*	0	0	-1	-1
COc1ccc(NCCC(O)c2ccc(Cl)cc2)cc1 (centres undefined)	99*	.	35*	-8	5
CC(C)C(NC(=O)CSCc1ccc([N+](=O)[O-])cc1)C(C)C	98*	0	-3	1	-3
O=C(Cc1ccccc1)NCC(=O)OCC(=O)c1ccccc1Cl	77*	-2	-7	0	-8
CCN(CC)C(=O)Cn1cc(C(=O)C(=O)N2CCc3ccccc32)c2ccccc21	.	-1	46*	0	.
CCCc1nnc(SCc2ccc(C(=O)OC)o2)n1N	-12	-1	-7	-5	7
O=C(CN1CCCCC1)Nc1ccc(S(=O)(=O)c2ccc(NC(=O)CN3CCCCC3)cc2)cc1	.	-1	-3	-4	-1
CN(CC(=O)Nc1cccc(F)c1)C(=O)CSc1ccccc1	.	-2	-1	-11	-2
COc1cccc(CNC(=O)C2CCCN(S(=O)(=O)c3c(C)n[nH]c3C)C2)c1 (centres undefined)	2	0	.	-46	16
C/C(=N/NC(=O)c1ccc(C)s1)c1cccc(NC(=O)c2ccoc2C)c1	-3	-1	-3	4	5
O=C(NC(=S)NNC(=O)[C@H]1C[C@@H]1c1ccccc1)c1cccc(F)c1	98*	-2	0	-3	.
CCOc1ccc(NCc2cccn2-c2nnc(N3CCC(C(=O)NCCCN4C(C)CCCC4C)CC3)s2)cc1 (centres undefined)	99*	-2	5	12	-4
CSc1nc2sc3c(c2c(=O)n1C)CCCC3	-5	-2	-1	.	-4
CC1(C)Oc2ccc(C(=O)NN)cc2NC1=O	-7	-1	.	-1	-2
Cc1ccc(-c2nc3ncccn3c2NC2CCCCC2)o1	99*	0	1	20	12
Cc1cc(C)cc(NC(=S)N2CCN(c3ncccn3)CC2)c1	-4	-1	6	5	4
COc1cc(CNc2ccc(N3CCOCC3)cc2)ccc1OCC(=O)NC(C)(C)C	99*	2	.	-12	12
O=C(O)c1cc(-c2ccc(/C=N/N3C(=O)C4C5C=CC(C6CC56)C4C3=O)o2)ccc1Cl (centres undefined)	-2	-1	-2	-2	-5
Cc1cc(Cl)ccc1NC(=O)CN(C)C1=NS(=O)(=O)c2ccccc21	-1	-1	-3	-5	.
Nc1cc(=O)[nH]c(N2CCN(c3ccccc3)CC2)n1	17	1	-4	3	0
COc1ccccc1-n1c(CCC(=O)O)ccc1-c1ccccc1	90*	-1	-4	-3	3
Fc1ccccc1NC(=S)N1CCN(Cc2ccccc2)CC1	-11	0	-1	1	-1
O=C(Cc1ccc(NC2=NC3CS(=O)(=O)CC3S2)cc1)NCc1ccccc1Cl (centres undefined)	-1	-1	-2	-7	-9
CC(=O)Oc1ccc2nc(-c3ccc(Br)o3)oc(=O)c2c1	80*	1	.	0	19
